# Published values of several laboratories.
# Each line is one published result; the experiments were not run side by side.
# Target: Serine/threonine-protein kinase 10 (STK10, Homo sapiens, UniProt O94804)
Structure (SMILES),observed,action,method,cells,concentration,quantity,result
Nc1cnc(N2CCc3cc(S(=O)(=O)Nc4c(F)cc(Cl)cc4F)cc(N4CCCC4=O)c32)nc1,cell-free assay,,competition with immobilised ligand,,1 µM,remaining binding,100%
CCN1CCN(Cc2ccc(NC(=O)c3ccc(C)c(/C=C/c4cnc5[nH]ccc5c4OC)c3)cc2C(F)(F)F)CC1,target engagement in cells,inhibitor,chemoproteomics,A-375,0.5 µM,inhibition,-69.1%
O=C(Nc1cnn(-c2csc(C(=O)NC3COC3)c2)c1)Nc1c(F)cccc1Cl,enzyme activity,inhibitor,,,5 µM,remaining activity,89%
CCN(CC)CCNC(=O)c1c(C)[nH]c(/C=C2\C(=O)Nc3ccc(F)cc32)c1C,enzyme activity,inhibitor,,,0.3 µM,inhibition,37%
Cc1cnn2ncc(-c3ccnc(N(C)C)n3)c2c1,binding,,,,1 µM,remaining binding,100%
Cc1ccc(C(=O)Nc2ccc(CN3CCN(C)CC3)c(C(F)(F)F)c2)cc1C#Cc1cnc2cccnn12,enzyme activity,inhibitor,,,23.5 nM,remaining activity,0.05%
CNC(=O)c1cc(Oc2ccc(NC(=O)Nc3ccc(Cl)c(C(F)(F)F)c3)cc2)ccn1,enzyme activity,inhibitor,,,10 µM,inhibition,88%
CC(C)c1ccc(NC(=O)c2cccs2)c(-c2nc3ccccc3[nH]c2=O)c1,enzyme activity,inhibitor,,,1 µM,activity vs control,103%
CC/C(=N\NC(=O)NCc1cccc(O)c1)c1ccc(O)c(C)c1O,enzyme activity,inhibitor,,,0.1 µM,inhibition,1%
O=C1CCc2cc(Nc3cc(OC4CCOCC4)c([N+](=O)[O-])cc3Cl)ccc2N1,cell-free assay,,competition with immobilised ligand,,1 µM,remaining binding,100%
Cc1sc(C(=O)NC2COC2)cc1-n1cc(NC(=O)Nc2c(F)cccc2Cl)cn1,enzyme activity,inhibitor,,,10 µM,remaining activity,96.4%
CCOCCn1cc(C(=O)Nc2ccc(-n3nc(-c4cccnc4)cc3C(F)(F)F)cn2)ccc1=O,cell-free assay,,competition with immobilised ligand,,1 µM,remaining binding,100%
Nc1nc(Nc2ccc(S(N)(=O)=O)cc2)nn1C(=O)c1c(F)cccc1F,cell-free assay,,,,0.5 µM,remaining signal,17%
C[C@@H](c1cccc(C#N)c1)n1cc(Cl)cc(C(N)=O)c1=N,cell-free assay,,competition with immobilised ligand,,1 µM,remaining binding,86%
CNC(=O)c1cc2c(Oc3ccc(NC(=O)C4(C(=O)Nc5ccc(F)cc5)CC4)cc3)ccnc2cc1OC,enzyme activity,inhibitor,radiometric,,1 µM,inhibition,75%
N#CCCc1ccc2c(c1)-c1[nH]c3ccc([N+](=O)[O-])cc3c1CC(=O)N2,cell-free assay,,,,0.5 µM,remaining signal,74.1%
Cc1c[nH]c2nccc(Oc3c(F)cc(Nc4cc(Cl)nc(N)n4)cc3F)c12,cell-free assay,,competition with immobilised ligand,,0.1 µM,remaining binding,100%
C#Cc1cccc(Nc2ncnc3cc(OCCOC)c(OCCOC)cc23)c1,cell-free assay,,,,0.5 µM,remaining signal,20.3%
CC(C)(O)[C@H]1CC[C@H](Nc2ccc3ncc(-c4cccc(C(F)(F)F)c4)n3n2)CC1,enzyme activity,inhibitor,,,1 µM,remaining activity,63.8%
FC(F)(F)c1ccc2c(c1)nc(-c1cccnc1)n2C1CC1,cell-free assay,,competition with immobilised ligand,,1 µM,remaining binding,100%
COc1cc(Cl)c(C(=O)N[C@@H](CN[C@H]2CC[C@@H](N)CC2)Cc2ccc(C#N)cc2)cc1-c1ccc(CN[C@H](C)c2ccc(C)cc2)o1,enzyme activity,inhibitor,,,1 µM,remaining activity,110%
CCN1CCN(Cc2ccc(NC(=O)c3ccc(C)c(Oc4ccnc5[nH]ccc45)c3)cc2C(F)(F)F)CC1,target engagement in cells,inhibitor,chemoproteomics,Huh-7,1 µM,inhibition,-148%
c1ccc(N2CCN(Cc3nc4ccccc4[nH]3)CC2)nc1,binding,,competition with immobilised ligand,,1 µM,remaining binding,100%
